Screening data as filed in PubChem.
Most compounds without a hit are left out; they make up all but 2.3% or so of the library.
MPTP inh: inhibitors of mitochondrial permeability transition pore; isolated mouse mitochondria, Ca2+ swelling absorbance, 30 min; inhibition, % at 10 µM; 360,000 compounds, 1.4% hits;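 active means inhibition of 50% or more, scaled per plate between neutral and stimulator controls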
SKN-1 block: blocks SKN-1 activity in C. elegans; AID 624304; 360,000 compounds, 0.49% hits; C. elegans VP596 Pgst-4::GFP/RFP ratio, acrylamide-induced, 24 h; inhibition, % at 21.8 µM;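 active means interference check ratio from 0.5 to 1.5 plus GFP to RFP signal ratio inhibition reaching or exceeding a fixed threshold, cut at about 30% in these data, passing the limit was not always enough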
ATG4B inhibitor: blocks human ATG4B protease cleavage of LC3 substrate; Q9Y4P1; ATG4B cleavage of LC3-PLA2, NBD-HPC fluorescence, 1 h; inhibition, % at 8.33 µM; 340,000 compounds, 0.51% hits; in the data active means inhibition above about 40%
Target sequence (Q9Y4P1 whole entry, looked up): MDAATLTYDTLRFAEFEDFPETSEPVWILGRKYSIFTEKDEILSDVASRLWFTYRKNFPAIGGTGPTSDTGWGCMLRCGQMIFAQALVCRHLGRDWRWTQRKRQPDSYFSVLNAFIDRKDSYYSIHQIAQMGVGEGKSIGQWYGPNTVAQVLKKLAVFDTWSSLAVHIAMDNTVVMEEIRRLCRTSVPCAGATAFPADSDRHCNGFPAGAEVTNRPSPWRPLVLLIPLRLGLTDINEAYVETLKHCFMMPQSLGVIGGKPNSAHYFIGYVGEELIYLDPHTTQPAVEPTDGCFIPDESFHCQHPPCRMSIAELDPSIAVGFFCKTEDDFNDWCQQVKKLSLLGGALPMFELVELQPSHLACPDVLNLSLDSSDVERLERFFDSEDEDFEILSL
MT1-MMP act inh: blocks activation of human MT1-MMP | P50281 | HT1080 RFP-PRO-GFP cells, GFP/RFP ratio fluorescence, overnight; percent of plate control window, DMSO zero | GFP/RFP ratio change, % at 20 µM | 360,000 compounds, 0.061% hits | AID 651647;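 active means GFP/RFP ratio change of at least 30% with cell ATP level not reduced by more than half and red fluorescence within 50% of control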
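Assay system: HT1080 cells carrying an RFP-PRO-GFP reporter | Dosing: Single dose of 20 µM compound, 1% DMSO final | Incubation: Cells overnight before dosing, compound overnight, 37 °C, 5% CO2 | Evaluation: GFP/RFP fluorescence ratio | Control set: DMSO and RFP-L50D-GFP cell wells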
Rh123 counter: Rhodamine 123 counter-screen of mitochondrial pore hits; 5,000 compounds, 78% hits; inhibition, % at 10 µM; AID 624504; isolated mitochondria, membrane potential, Rhodamine 123 fluorescence; shares compounds with MPTP inh; in the data active means inhibition above about 22%
MPTP abs DR: MPTP inhibition, dose response swelling confirmation; shares compounds with MPTP inh; isolated mitochondria swelling, absorbance; IC50, µM; 780 compounds, 58% hits; AID 651561; in the data active means IC50 below about 20 µM
MPTP cs DR: MPTP inhibitor counter-screen activity, dose response; IC50, µM; shares compounds with MPTP inh; 780 compounds, 49% hits; isolated mitochondria counterscreen, fluorescence read-out; in the data active means IC50 below about 80 µM
A number is an active result.

How did C=CCn1c(CNc2ccc(C)cc2)nnc1SCC(=O)N/N=C/c1ccc(O)cc1 do in these assays?
MPTP inh: inactive; SKN-1 block: inactive; ATG4B inhibitor: inactive; MT1-MMP act inh: inactive

How did Cc1[nH]n(-c2ccccc2)c(=O)c1N=Nc1c(O)cc(S(=O)(=O)N(C)C)c2ccccc12 do in these assays?
MPTP inh: 81; SKN-1 block: inactive; ATG4B inhibitor: inactive; MT1-MMP act inh: inactive; Rh123 counter: 42

What do the screens show for `Nc1cc(S(=O)(=O)Nc2ccc(Cl)cc2)ccc1N1CCOCC1`?
MPTP inh: 91; SKN-1 block: inactive; ATG4B inhibitor: inactive; MT1-MMP act inh: inactive; Rh123 counter: 55

What do the screens show for `CSc1nc(N)c(C(=O)Nc2ccc([N+](=O)[O-])cc2)s1`?
MPTP inh: inactive; SKN-1 block: inactive; ATG4B inhibitor: inactive; MT1-MMP act inh: inactive

Results for CC(C)CC(=O)NC(Nc1ccccc1F)C(Cl)(Cl)Cl (stereo unspecified) ?
MPTP inh: inactive; SKN-1 block: inactive; ATG4B inhibitor: inactive; MT1-MMP act inh: inactive

What do the screens show for `Cc1csc2c(N3CCN(C(=O)c4ccc(C(C)(C)C)cc4)CC3)ncnc12`?
MPTP inh: 96; SKN-1 block: inactive; ATG4B inhibitor: inactive; MT1-MMP act inh: inactive; Rh123 counter: 83

Results for Cc1cc(C(=O)CSc2n[nH]c(N)n2)c(C)n1-c1cc(F)ccc1F ?
MPTP inh: 58.9; SKN-1 block: inactive; ATG4B inhibitor: inactive; MT1-MMP act inh: inactive; Rh123 counter: inactive; MPTP cs DR: inactive

What do the screens show for `COc1ccccc1Nc1nc(-c2c(C)nc3ncccn23)cs1`?
MPTP inh: 70.7; SKN-1 block: inactive; ATG4B inhibitor: inactive; MT1-MMP act inh: inactive; Rh123 counter: 50.5

Results for CCCCCCc1cc2cc(S(=O)(=O)c3ccc(F)cc3)c(=O)oc2cc1O ?
MPTP inh: 81.4; SKN-1 block: inactive; ATG4B inhibitor: inactive; MT1-MMP act inh: inactive; Rh123 counter: 93.1

Results for CCCc1ccc(S(=O)(=O)NCCc2ccncc2)cc1 ?
MPTP inh: inactive; SKN-1 block: inactive; ATG4B inhibitor: inactive; MT1-MMP act inh: inactive

Results for Nc1cc(=O)[nH]c(SCC(=O)Nc2ccccc2Sc2ccccc2)n1 ?
MPTP inh: inactive; SKN-1 block: inactive; ATG4B inhibitor: inactive; MT1-MMP act inh: inactive

How did Fc1ccccc1CN1CCCN(C(=S)Nc2cccc(Cl)c2)C1 do in these assays?
MPTP inh: 92; SKN-1 block: inactive; ATG4B inhibitor: inactive; MT1-MMP act inh: inactive; Rh123 counter: 76

Results for O=C1/C(=C/c2ccc(O)c(O)c2)SC(=S)N1Nc1ccccc1 ?
MPTP inh: 101; SKN-1 block: inactive; ATG4B inhibitor: inactive; MT1-MMP act inh: inactive; Rh123 counter: 56

Results for OCCN1CCN(c2ncnc3c2ncn3[C@H]2CN(Cc3cccnc3)C[C@@H](CO)O2)CC1 ?
MPTP inh: inactive; SKN-1 block: inactive; MT1-MMP act inh: inactive

Results for Cc1nn(C)cc1CN(C)Cc1ccc(OCC(O)CN2CCCCC2)cc1 (stereo unspecified) ?
MPTP inh: inactive; SKN-1 block: inactive; ATG4B inhibitor: inactive; MT1-MMP act inh: inactive

What do the screens show for `CCCCn1c(N)c(N(CCOC)C(=O)c2ccc(S(=O)(=O)N3CCCCC3)cc2)c(=O)[nH]c1=O`?
MPTP inh: inactive; SKN-1 block: inactive; ATG4B inhibitor: inactive; MT1-MMP act inh: inactive

How did N#Cc1cccc(C(=O)C(=O)N2CCCN(Cc3ccc(F)cc3)CC2)c1 do in these assays?
MPTP inh: inactive; SKN-1 block: inactive; MT1-MMP act inh: inactive

What do the screens show for `O=C(COc1ccccc1/C=C1\SC(=O)NC1=O)Nc1ccccc1`?
MPTP inh: inactive; SKN-1 block: inactive; ATG4B inhibitor: inactive; MT1-MMP act inh: inactive

How did COc1ccnc(Oc2ccc(C)cc2C)c1C#N do in these assays?
MPTP inh: inactive; SKN-1 block: inactive; ATG4B inhibitor: inactive; MT1-MMP act inh: inactive

How did COC(=O)c1ccc(NC(=O)c2ccc(OC(C)=O)c(OC)c2)cc1 do in these assays?
MPTP inh: inactive; SKN-1 block: inactive; ATG4B inhibitor: inactive; MT1-MMP act inh: inactive
